Measured values from ChEMBL document CHEMBL3734660, “Inhibitory effect of cytotoxic stilbenes related to resveratrol on the expression of the VEGF, hTERT and c-Myc genes” (Eur J Med Chem, 2015).
Converted amounts (≈) assume the structure as drawn.

Experiments:
MCF7 [1] = assay: Down regulation of VEGF gene expression in human MCF7 cells at 2 ng/mL after 48 hrs by RT-qPCR analysis relative to control; format: functional
Summary of the method: (§1)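 HT-29 or MCF-7 cells grown to 70–80% confluence, serum-starved 24 h, then exposed to compound in DMSO for 48 h; DMSO-only control. Total RNA extracted and transcript measured by RT-qPCR, normalized to β-actin and expressed as percentage of control. At least three measurements; mean ± SEM; one-sample t-test.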

HT-29 [2] = assay: Down regulation of hTERT gene expression in human HT-29 cells at 3 ng/mL after 48 hrs by RT-qPCR analysis relative to control; format: functional; summary of the method: as §1
MCF7 [3] = assay: Down regulation of c-Myc gene expression in human MCF7 cells at 2 ng/mL after 48 hrs by RT-qPCR analysis relative to control; format: functional; summary of the method: as §1
HT-29 [4] = assay: Down regulation of hTERT gene expression in human HT-29 cells at 2 ng/mL after 48 hrs by RT-qPCR analysis relative to control; format: functional; summary of the method: as §1
HEK293 = assay: Cytotoxicity against HEK293 cells assessed inhibition of cell proliferation after 3 days by MTT assay; settings: Homo sapiens, HEK293, 72 h
[5] = Selectivity ratio of IC50 for HEK293 cells to IC50 for human HT-29 cells; format: ADME, cell-based; settings: HEK293 cells versus HT-29 cells, read-out: Ratio IC50
MCF7 [6] = assay: Potency index, ratio of compound activity to resveratrol activity for down regulation of VEGF gene expression in human MCF7 cells; format: functional
HT-29 [7] = assay: Down regulation of c-Myc gene expression in human HT-29 cells at 3 ng/mL after 48 hrs by RT-qPCR analysis relative to control; format: functional; summary of the method: as §1
MCF7 [8] = assay: Potency index, ratio of compound activity to resveratrol activity for down regulation of c-Myc gene expression in human MCF7 cells; format: functional
[9] = Selectivity ratio of IC50 for HEK293 cells to IC50 for human MCF7 cells; format: ADME, cell-based; settings: HEK293 cells versus MCF7 cells, read-out: Ratio IC50
MCF7 [10] = assay: Down regulation of c-Myc gene expression in human MCF7 cells at 1 ng/mL after 48 hrs by RT-qPCR analysis relative to control; format: functional; summary of the method: as §1
MCF7 [11] = assay: Cytotoxicity against human MCF7 cells assessed inhibition of cell proliferation after 3 days by MTT assay; settings: MCF7, 72 h
MCF7 [12] = assay: Down regulation of hTERT gene expression in human MCF7 cells at 2 ng/mL after 48 hrs by RT-qPCR analysis relative to control; format: functional; summary of the method: as §1
HT-29 [13] = assay: Cytotoxicity against human HT-29 cells assessed inhibition of cell proliferation after 3 days by MTT assay; settings: HT-29, 72 h
MCF7 [14] = assay: Inhibition of VEGF protein secretion in human MCF7 cells at 2 ng/mL after 72 hrs by ELISA relative to control; format: functional; design: scale not given: the % may be the effect or the level left
MCF7 [15] = assay: Down regulation of VEGF gene expression in human MCF7 cells at 1 ng/mL after 48 hrs by RT-qPCR analysis relative to control; format: functional; summary of the method: as §1
MCF7 [16] = assay: Potency index, ratio of compound activity to resveratrol activity for down regulation of hTERT gene expression in human MCF7 cells; format: functional
HT-29 [17] = assay: Down regulation of VEGF gene expression in human HT-29 cells at 3 ng/mL after 48 hrs by RT-qPCR analysis relative to control; format: functional; summary of the method: as §1
HT-29 [18] = assay: Down regulation of VEGF gene expression in human HT-29 cells at 2 ng/mL after 48 hrs by RT-qPCR analysis relative to control; format: functional; summary of the method: as §1
HT-29 [19] = assay: Down regulation of VEGF gene expression in human HT-29 cells at 1 ng/mL after 48 hrs by RT-qPCR analysis relative to control; format: functional; summary of the method: as §1
HT-29 [20] = assay: Down regulation of c-Myc gene expression in human HT-29 cells at 1 ng/mL after 48 hrs by RT-qPCR analysis relative to control; format: functional; summary of the method: as §1
HT-29 [21] = assay: Down regulation of hTERT gene expression in human HT-29 cells at 1 ng/mL after 48 hrs by RT-qPCR analysis relative to control; format: functional; summary of the method: as §1
HT-29 [22] = assay: Potency index, ratio of compound activity to resveratrol activity for down regulation of hTERT gene expression in human HT-29 cells; format: functional
MCF7 [23] = assay: Inhibition of VEGF protein secretion in human MCF7 cells at 1 ng/mL after 72 hrs by ELISA relative to control; format: functional; design: scale not given: the % may be the effect or the level left
MCF7 [24] = assay: Down regulation of hTERT gene expression in human MCF7 cells at 1 ng/mL after 48 hrs by RT-qPCR analysis relative to control; format: functional; summary of the method: as §1
HT-29 [25] = assay: Inhibition of VEGF protein secretion in human HT-29 cells at 3 ng/mL after 72 hrs by ELISA relative to control; format: functional; design: scale not given: the % may be the effect or the level left
HT-29 [26] = assay: Inhibition of VEGF protein secretion in human HT-29 cells at 1 ng/mL after 72 hrs by ELISA relative to control; format: functional; design: scale not given: the % may be the effect or the level left
[27] = Inhibition of VEGF protein secretion in human HT-29 cells at 2 ng/mL after 72 hrs by ELISA relative to control; format: functional; design: scale not given: the % may be the effect or the level left
HT-29 [28] = assay: Potency index, ratio of compound activity to resveratrol activity for down regulation of c-Myc gene expression in human HT-29 cells; format: functional
HT-29 [29] = assay: Down regulation of c-Myc gene expression in human HT-29 cells at 2 ng/mL after 48 hrs by RT-qPCR analysis relative to control; format: functional; summary of the method: as §1

Compound: COc1ccc(/C=C/c2ccc(N)cc2)cc1
- Activity (MCF7 [1]): 36%
- Activity (HT-29 [2]): 48%
- Activity (MCF7 [3]): 30%
- Activity (HT-29 [4]): 100%
- IC50 (HEK293): 12 ng/mL (≈ 0.0533 µM)
- selectivity ratio [5]: 3.4
- Ratio (MCF7 [6]): 5000
- Activity (HT-29 [7]): 69%
- Ratio (MCF7 [8]): 3000
- selectivity ratio [9]: 5.7
- Activity (MCF7 [10]): 54%
- IC50 (MCF7 [11]): 2.1 ng/mL (≈ 0.00932 µM)
- Activity (MCF7 [12]): 51%
- IC50 (HT-29 [13]): 3.6 ng/mL (≈ 0.016 µM)
- Activity (MCF7 [14]): 75%
- Activity (MCF7 [15]): 48%
- Ratio (MCF7 [16]): 3000
- Activity (HT-29 [17]): 67%
- Activity (HT-29 [18]): 66%
- Activity (HT-29 [19]): 65%
- Activity (HT-29 [20]): 88%
- Activity (HT-29 [21]): 100%
- Ratio (HT-29 [22]): 3000
- Activity (MCF7 [23]): 100%
- Activity (MCF7 [24]): 80%
- Activity (HT-29 [25]): 59%
- Activity (HT-29 [26]): 92%
- Activity [27]: 84%
- Ratio (HT-29 [28]): 3000
- Activity (HT-29 [29]): 71%
